Results from ChEMBL document CHEMBL4007447, “Synthesis, biological evaluation and molecular docking study of N-(2-methoxyphenyl)-6-((4-nitrophenyl)sulfonyl)benzamide derivatives as potent HIV-1 Vif antagonists” (Eur J Med Chem, 2017).
≈ marks a conversion by molar mass, not a printed value. Calls of active or inactive are those of the source. The calls are words filed in the database; no cut-off is given here.

What was measured:
Plasma = test: Protein binding in Sprague-Dawley rat plasma up to 30 ug/ml after 2 hrs by HPLC analysis; assay type: ADME, cell-free
Summary of the method: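 Heparinized arterial plasma from male and female Sprague-Dawley rats incubated with compound at final 30, 20 or 5 μg/mL, 37 °C for 2 h. Free drug separated by 30 kD ultrafiltration (2000 g, 4 °C, 15 min) and measured by HPLC with UV 251 nm; binding = (Dt − Df)/Dt × 100%.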

[1] = Cytotoxicity against human H9 cells assessed as reduction in cell viability after 7 days by MTT assay; assay type: cell-based
Summary of the method: (§1)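 MTT viability assay. H9 at 4×10^4 cells/well or PHA-stimulated PBMCs at 5×10^5 cells/well were incubated with serially diluted compound at 37 °C, 5% CO2 for seven days before MTT read-out. CC50 was calculated; mean ± standard deviation of three separate experiments.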

[2] = system: Human immunodeficiency virus 1; test: Antiviral activity against HIV1 subtype B NL4-3 infected in human H9 cells assessed as reduction in p24 level after 7 days by ELISA; assay type: functional, cell-based; settings: Human immunodeficiency virus 1, subtype B NL4-3, H9, 168 h
Summary of the method: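 H9 cells infected with NL4-3 at MOI 0.03 for 2 h, washed three times, then seeded at 4×10^4 cells/well with serially diluted compound. Incubated 7 days; supernatant p24 measured by in-house ELISA and EC50 calculated. Three separate experiments, mean ± standard deviation.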

[3] = Therapeutic index, ratio of CC50 for human H9 cells to EC50 for HIV1 subtype B NL4-3 infected in human H9 cells
Summary of the method: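 Ratio of CC50 to EC50, both measured in H9 cells: MTT cytotoxicity over seven days, and p24 ELISA after 7 days of NL4-3 infection at MOI 0.03.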

[4] = system: Human immunodeficiency virus 1; test: Inhibition of HIV1 Vif expressed in TREX-hVif-15 cells co-expressing EYFP-N1-tagged human A3G assessed as reduction in Vif-mediated A3G degradation after 48 hrs by flow cytometry; assay type: cell-based
Summary of the method: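 TREX-hvif-15 cells, in which Vif is under Tet-On control, were plated at 2×10^5 cells/well and grown overnight. At about 80% confluence they were transfected with EYFP-N1-hA3G. After 6 h the cells were washed, and compounds at varied concentrations were added together with doxycycline to induce Vif. Cells were trypsin-harvested 48 h post-transfection, and EYFP-positive cells were measured by flow cytometry. The no-Vif condition was set to 100%.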

[5] = system: Human immunodeficiency virus 1; test: Inhibition of HIV1 Vif expressed in TREX-hVif-15 cells co-expressing HA-tagged A3G assessed as reduction in Vif-mediated A3G degradation by measuring increase in A3G expression after 48 hrs by Western blot method; assay type: cell-based
Summary of the method: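 TREX-hvif-15 cells were plated at 2×10^5 cells/well and transfected at about 80% confluence with pcDNA3.1-APOBEC3G-HA. At 6 h they were washed and given fresh DMEM/10% FBS, graded compound concentrations, and 0.1 µg/mL doxycycline to induce Vif. Total protein was extracted 48 h post-transfection, and HA tag, Vif and β-actin were read by western blot.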

[6] = Cytotoxicity against human PBMC assessed as reduction in cell viability after 7 days by MTT assay; assay type: cell-based; summary of the method: as §1
[7] = system: Human immunodeficiency virus 1; test: Antiviral activity against HIV1 subtype B/C isolate KM018 infected in human PBMC assessed as reduction in p24 level after 7 days by ELISA; assay type: functional; settings: Human immunodeficiency virus 1, subtype B/C isolate KM018, 168 h
[8] = system: Human immunodeficiency virus 1; test: Antiviral activity against HIV1 subtype B isolate SF162 infected in human PBMC assessed as reduction in p24 level after 7 days by ELISA; assay type: functional; settings: Human immunodeficiency virus 1, subtype B isolate SF162, 168 h
[9] = system: Human immunodeficiency virus 1; test: Antiviral activity against HIV1 subtype CRF01-AE isolate TC-1 infected in human PBMC assessed as assessed as reduction in p24 level after 7 days by ELISA; assay type: functional; settings: Human immunodeficiency virus 1, subtype CRF01-AE isolate TC-1, 168 h
[10] = system: Human immunodeficiency virus 1; test: Antiviral activity against HIV1 subtype CRF01-AE isolate WAN infected in human PBMC assessed as assessed as reduction in p24 level after 7 days by ELISA; assay type: functional; settings: Human immunodeficiency virus 1, subtype CRF01-AE isolate WAN, 168 h
[11] = Aqueous solubility in water after 24 to 72 hrs by HPLC based shake flask method; assay type: physicochemical
Summary of the method: (§2)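 Equilibrium shake-flask solubility: excess compound placed in water, methanol, ethanol, acetonitrile, ethyl acetate or acetone and shaken 24-72 h at 25 °C. Filtered through 0.22 μm membrane, diluted, and quantified by HPLC on a C18 column with methanol/water 70/30 mobile phase and UV 251 nm. n=3, mean ± SD.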

[12] = Solubility in methanol after 24 to 72 hrs by HPLC based shake flask method; assay type: physicochemical; summary of the method: as §2
[13] = Solubility in ethanol after 24 to 72 hrs by HPLC based shake flask method; assay type: physicochemical; summary of the method: as §2
[14] = Solubility in acetonitrile after 24 to 72 hrs by HPLC based shake flask method; assay type: physicochemical; summary of the method: as §2
[15] = Solubility in ethylacetate after 24 to 72 hrs by HPLC based shake flask method; assay type: physicochemical; summary of the method: as §2
[16] = Solubility in acetone after 24 to 72 hrs by HPLC based shake flask method; assay type: physicochemical; summary of the method: as §2
[17] = system: Human immunodeficiency virus 1; test: Inhibition of HIV1 NL4-3 Vif expressed in 293T cells co-expressing HA-tagged A3G assessed as reduction in Vif-mediated A3G degradation by measuring increase in A3G expression after 48 hrs by Western blot method; assay type: cell-based
Summary of the method: (§3)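 293T cells were plated at 2×10^5 cells/well, grown overnight, and co-transfected at about 80% confluence with pcDNA3.1-APOBEC3G-HA and pNL4-3 (Lipofectamine 2000). Medium was replaced at 6 h with DMEM/10% FBS, then compounds were added at a range of concentrations for 48 h. HA tag, Vif, p24 and β-actin (internal control) in total lysates were read by western blot.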

[18] = system: Human immunodeficiency virus 1; test: Antiviral activity against HIV1 NL4-3 infected in 293T cells expressing HA-tagged A3G assessed as reduction in Vif expression after 48 hrs by Western blot method; assay type: functional, cell-based; summary of the method: as §3
[19] = 1-octanol/water partition co-efficient, log P of the compound after 2 hrs by shake-flask method; assay type: physicochemical
Summary of the method: (§4)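 Octanol and water mutually pre-saturated 24 h at 37 °C; excess compound dissolved in octanol phase by sonication, centrifuged, supernatant mixed 1:1 (v/v) with aqueous phase. Shaken at 120 rpm, 37 °C for 2, 4 or 7 h; phases separated by centrifugation and quantified by HPLC, in triplicate. Log P = lg(Co/Cw).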

[20] = 1-octanol/water partition co-efficient, log P of the compound after 4 hrs by shake-flask method; assay type: physicochemical; summary of the method: as §4
[21] = 1-octanol/water partition co-efficient, log P of the compound after 7 hrs by shake-flask method; assay type: physicochemical; summary of the method: as §4
[22] = N-octanol/water partition co-efficient, log P of the compound in octanol to water phase ratio of 1:1 up to 7 hrs by shake-flask method; assay type: physicochemical
[23] = N-octanol/water partition co-efficient, log P of the compound in octanol to water phase ratio of 1:4 up to 7 hrs by shake-flask method; assay type: physicochemical
[24] = N-octanol/water partition co-efficient, log P of the compound in octanol to water phase ratio of 1:9 up to 7 hrs by shake-flask method; assay type: physicochemical
[25] = system: Human immunodeficiency virus 1; test: Antiviral activity against HIV1 isolate TC-1 infected in human PBMC assessed as inhibition of p24 expression up to 20 uM after 7 days by Western blot method
[26] = system: Human immunodeficiency virus 1; test: Antiviral activity against HIV1 isolate TC-1 infected in human PBMC expressing HA-tagged A3G assessed as downregulation of Vif expression after 7 days by Western blot method
[27] = system: Human immunodeficiency virus 1; test: Inhibition of HIV1 isolate TC-1 Vif infected in […]-stimulated human PBMC expressing HA-tagged A3G assessed as reduction in Vif-mediated A3G degradation up to 20 uM after 7 days by Western blot method
[28] = Stability of the compound in pH 4 buffer solution at 100 uM after 180 hrs by HPLC analysis; assay type: physicochemical; settings: read-out: Stability
[29] = Stability of the compound in pH 7 buffer solution at 100 uM up to 168 hrs by HPLC analysis; assay type: physicochemical; settings: pH 7, 168 h
Summary of the method: (§5)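 Compound added to pH 4, 7 or 9 buffers at 100 μM final and shaken at 100 rpm, 37 °C. Sampled at 0–168 h (pH 4 and 7) or 0–15 h (pH 9) and analysed by HPLC on C18 with acetonitrile/water containing 0.1% triethylamine (70/30) and UV 248 nm.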

[30] = Drug degradation in pH 9 buffer solution at 100 uM after 15 hrs by HPLC analysis; summary of the method: as §5
Liver = test: Prodrug activation in human liver microsomes assessed as 2-Amino-N-(2-methoxyphenyl)-6-((4-nitrophenyl)sulfonyl)benzamide formation at 1.5 mg/ml after 20 mins in presence of NADPH by HPLC analysis; assay type: microsome
Summary of the method: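 Prodrug (1.5 mg/mL stock, 1.5 μL) incubated with human liver microsomes in 0.1 M phosphate buffer pH 7.4 with NADPH-generating system at 37 °C for 0, 5, 10, 15, 20 and 40 min. Stopped with methanol, centrifuged, supernatant dried under nitrogen, redissolved in mobile phase, analysed by HPLC and HPLC-MS.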

With `COc1ccccc1NC(=O)c1c(N)cccc1S(=O)(=O)c1ccc([N+](=O)[O-])cc1` the PPB (Plasma) was “Active”, the CC50 at 168 h [1] was no less than 462 µM and the EC50 [2] was 1.4 to 1.54 µM. For the same molecule, the “Ratio CC50/EC50” value [3] was 300, the inhibition [4] was “Dose-dependent effect” and the inhibition [5] was “Dose-dependent effect”. For the same molecule, the CC50 at 168 h [6] was greater than 468 µM, the EC50 [7] was 17.8 µM and the EC50 [8] was 17.8 µM. It also gave an EC50 [9] of 0.522 µM, an EC50 [10] of 2.95 µM and a solubility thermodynamic [11] of 0.66 µg/mL (≈ 0.00154 mM). It also gave a solubility thermodynamic [12] of 814 µg/mL (≈ 1.9 mM), a solubility thermodynamic [13] of 284 µg/mL (≈ 0.664 mM) and a solubility thermodynamic [14] of 9090 µg/mL (≈ 21.3 mM). For the same molecule, the solubility thermodynamic [15] was 4380 µg/mL (≈ 10.2 mM), the solubility thermodynamic [16] was 22400 µg/mL (≈ 52.4 mM) and the inhibition [17] was “Dose-dependent effect”. The Activity [18] was “Dose-dependent effect”, the logP at 2 h [19] was 2.41 and the logP at 4 h [20] was 2.4. The logP at 7 h [21] was 2.4, the logP at 7 h [22] was 2.4 and the logP at 7 h [23] was 2.53. The logP at 7 h [24] was 2.55, the inhibition [25] was “Active” and the Activity [26] was “Active”. The inhibition [27] was “Active”.
For `COc1ccccc1NC(=O)c1c(NC(=O)CN)cccc1S(=O)(=O)c1ccc([N+](=O)[O-])cc1`, the remaining at 180 h, 100 µM [28] was 50%, the CC50 at 168 h [1] was 196 µM and the EC50 [2] was 0.248 µM. The “Ratio CC50/EC50” value [3] was 790, the solubility thermodynamic [11] was 1730 µg/mL (≈ 3.57 mM) and the Stability [29] was “Stable”. The Drug degradation [30] was greater than 90% and the Drug metabolism (Liver) was “Metabolite_Detected”.
